Compound activity from PubChem BioAssay.
M5 ag: agonists of human muscarinic M5 receptor (CHRM5); P08912; activation, % at 3 µM; CHO-K1 hM5 cells, Fluo-8 calcium fluorescence; 0% DMSO wells, 100% maximal acetylcholine response; 0.19% of 360,000 active;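 active means activation above the run's mean over test compounds plus 3 SD, cut at about 23% in these data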;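 further: signal is peak over basal fluorescence ratio across the kinetic read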
Target sequence (P08912 whole entry, looked up): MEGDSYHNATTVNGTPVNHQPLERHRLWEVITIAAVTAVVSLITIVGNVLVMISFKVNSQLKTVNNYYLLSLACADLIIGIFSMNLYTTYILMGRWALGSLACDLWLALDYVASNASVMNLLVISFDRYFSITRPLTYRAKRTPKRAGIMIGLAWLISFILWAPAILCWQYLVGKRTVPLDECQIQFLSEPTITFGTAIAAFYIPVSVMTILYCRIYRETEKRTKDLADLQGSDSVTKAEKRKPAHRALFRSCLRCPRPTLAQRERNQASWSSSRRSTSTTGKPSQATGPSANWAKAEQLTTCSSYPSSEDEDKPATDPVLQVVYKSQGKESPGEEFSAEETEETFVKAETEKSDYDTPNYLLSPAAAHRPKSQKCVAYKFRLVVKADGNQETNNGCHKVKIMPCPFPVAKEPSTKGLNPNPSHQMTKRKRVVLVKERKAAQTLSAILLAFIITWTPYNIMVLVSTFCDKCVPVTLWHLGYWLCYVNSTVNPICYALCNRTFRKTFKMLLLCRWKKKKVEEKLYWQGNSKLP
CHRM5 antagonist: CHRM5 antagonism in calcium assay | P08912 | CHO-hM5 cells, Fluo-8 calcium fluorescence, ACh EC80 | inhibition, % at 3 µM | 0.59% of 360,000 active | AID 624040;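 active means inhibition above a per-plate cutoff, the mean of that plate's test compounds plus 3 SD, cut at about 27% in these data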;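 further: 0% = acetylcholine EC80 with DMSO and 100% = DMSO without agonist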
CHRM5 PAM: positive allosteric modulators of human muscarinic M5 receptor. P08912. CHO-K1 hM5, Fluo-8 calcium, ACh EC20 PAM; 0% = ACh EC20, 100% = ACh EC100. activation, % at 3 µM. 0.3% of 360,000 active. AID 624038;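 active means activation above the run cutoff, the mean activation of all test compounds plus 3 SD, cut at about 18% in these data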
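Assay system – human M5 receptor in CHO-K1 cells · Read-out – % activation, ACh-normalized · Technique – Fluo-8 calcium fluorescence · Dosing – single-point, 3 µM nominal · Incubation – Fluo-8 loading 80 min at 37 °C plus 30 min room temperature · Repeats – singlicate, one well per test compound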
M4 ag: agonists of human muscarinic M4 receptor (CHRM4); P08173; CHO-K1 hM4/Gqi5, Fluo-8 calcium fluorescence; vehicle 0%, full acetylcholine response 100%; activation, % at 3 µM; 0.14% of 360,000 active; AID 624127;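 active means activation above the run mean over all test wells plus 3 SD, cut at about 32% in these data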;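 further: peak over basal fluorescence ratio per well then scaled between controls; 0% = DMSO wells and 100% = acetylcholine at EC100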
CHRM4 PAM: CHRM4 positive allosteric modulation. P08173. CHO-K1 hM4/Gqi5, Fluo-8 calcium fluorescence, ACh EC20; 0% = ACh EC20, 100% = maximal ACh. activation, % at 3 µM. 0.4% of 360,000 active;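 active means activation above its plate's cutoff, the mean activation of sample wells plus 3 SD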
CHRM4 antagonist: antagonists of human muscarinic M4 receptor (CHRM4) | 0.73% of 360,000 active | P08173 | AID 624125 | CHO-hM4 cells, ACh EC80, Fluo-8 calcium fluorescence | inhibition, % at 3 µM;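 active means inhibition above its plate's cutoff, the mean inhibition of sample wells plus 3 SD, cut at about 27% in these data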;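 further: 0% = acetylcholine EC80 with DMSO and 100% = DMSO without agonist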
Active calls of the source: *. A selection: hits, their analogues and other compounds. The true share with any hit is near 1.9%.

SMILES	M5 ag	CHRM5 antagonist	CHRM5 PAM	M4 ag	CHRM4 PAM	CHRM4 antagonist
O=S(=O)(Nc1ccc(S(=O)(=O)N2CCCC2)cc1)c1ccc(F)cc1	-2.0	-3.6	7.7	2.3	3.4	-0.9
CCN1CCC(CN2CCNC2=S)CC1	-1.5	-6.2	3.5	-0.2	-0.2	-0.8
O=C(CC[C@H]1O[C@@H](n2ccc(=O)[nH]c2=O)[C@H](O)[C@@H]1O)NCc1cccc2ccccc12	-1.0	8.4	9.6	0.9	20.6*	-8.3
CCC(C)(C)n1nnnc1C(c1ccc(Cl)cc1)N1CCN(C)CC1 (stereo unspecified)	-5.2	-12.7	-2.0	1.0	20.5*	1.4
CCOc1ccccc1C1c2[nH]c3ccccc3c2C[C@H]2C(=O)N(C3CCN(Cc4ccccc4)CC3)CC(=O)N12 (stereo partly specified)	-1.7	16.1	-3.5	7.3	-15.4	-4.5
Cc1ccc(C)c(OCCn2cc(C(=O)O)c3ccccc32)c1	1.4	23.1	-9.3	16.9	0.3	1.3
Cc1cc(C)c(NC(=O)CN(C)C(=O)CCN2C(=O)C3CCCCC3C2=O)c(C)c1 (stereo unspecified)	0.6	15.3	-2.8	0.6	5.2	-1.1
CCOc1ccc(S(=O)(=O)N(C)c2ccc(OCC(=O)Nc3nc(-c4cc(OC)ccc4OC)cs3)cc2)cc1	2.8	9.8	-0.5	0.3	30.3*	-7.2
COc1cc(NC(=O)COC(=O)CO/N=C(\C)c2ccc3c(c2)OCO3)cc(OC)c1OC	6.2	2.5	-0.9	5.8	5.5	-17.4
CN(C)CC/C=C1\c2ccccc2Sc2cc(F)c(Cl)cc21	-18.7	100.1*	-31.7	16.5	-65.5	99.5*
CC[C@@H](C)[C@@H]1CN([C@@H](C)CN2CCC[C@H]2CN2C(N)=NC[C@@H]2Cc2ccccc2)C(=N)N1CCCC1CCCC1	-10.9	4.6	-40.9	0.3	-15.2	64.9*
COc1ccccc1NC(=O)CSc1nnc(COc2ccc(Cl)cc2)o1	1.0	6.2	3.0	3.3	-4.4	-4.7
O=C(c1ccc2c(=O)n3c(nc2c1)CCCCC3)N1CCN(c2ccccc2)CC1	1.1	-4.2	-2.7	1.8	-9.8	-7.0
O=S(=O)(Nc1cccc(S(=O)(=O)N2CCCCC2)c1)c1ccc(Cl)s1	2.9	6.5	-4.4	7.0	1.2	5.3
Oc1ccc(/C=N/Nc2ccc(C(F)(F)F)cn2)cc1	5.8	1.5	-4.3	3.4	-6.5	-2.7
CCN(CC)CCC#CC(O)(c1ccccc1)C1CCCCC1 (stereo unspecified)	-10.1	98.0*	-17.3	2.7	-25.4	93.7*
CCOC(=O)N1CCN(C(=O)CCCCn2c(=S)[nH]c3ccsc3c2=O)CC1	2.6	-5.4	11.6	-0.2	18.7*	-19.8
Cc1c(NC(=O)Nc2cc(Cl)ccc2Cl)c(=O)n(-c2ccccc2)n1C	-6.1	29.0*	-8.5	0.3	-0.7	8.9
CCCC(=O)OCCNc1cc(Sc2nccn2C)c2nonc2c1[N+](=O)[O-]	-1.6	20.9	-9.9	2.4	-3.6	36.5*
O=c1[nH][nH]c2c1[C@H](c1ccc(F)cc1)O[C@H](C1CCCCC1)C2	2.8	1.8	1.0	0.9	0.7	7.7
CCN(CC(=O)Nc1ccc2c(c1)OCCO2)C(=O)/C=C/c1cccc(OC)c1OC	25.3*	-12.7	11.1	4.4	22.9	-14.7
CCCc1cc(C(=O)N2CCCC(N3CCN(c4ccccc4F)CC3)C2)n(C)n1 (stereo unspecified)	0.5	3.7	2.7	0.9	-4.6	6.2
Cc1ccccc1C(=O)NC1CC2CCCC(C1)N2CC(C)C (stereo unspecified)	-0.5	7.5	-8.8	-0.6	-11.0	27.4*
CCOc1ccccc1C(=O)N(C)Cc1cc2cc(OC)ccc2[nH]c1=O	-4.2	1.5	-2.8	4.4	4.6	-3.8
NC(=O)CN1CCOCCOCCN(CC(N)=O)CCOCCOCC1	0.9	-4.9	5.1	0.3	3.0	100.5*
SMILES	M5 ag	CHRM5 antagonist	CHRM5 PAM	M4 ag	CHRM4 PAM	CHRM4 antagonist
O=C(NCc1cccc(Cl)c1)C1Cc2c(-c3ccc(Cl)cc3)ccnc2O1 (stereo unspecified)	-0.2	0.5	-1.5	2.0	-3.2	-6.4
CN1C[C@@H]2C(c3ccccc3)C3(c4ccc(C#N)cc4)CC2(C3)[C@H]1c1ccccc1 (stereo partly specified)	-4.3	4.9	2.2	0.4	8.4	-1.0
Cc1sc2nc(CSCC(=O)Nc3ccccc3C#N)[nH]c(=O)c2c1C	1.2	-0.7	3.3	1.1	37.9*	-6.0
Cc1cnc(C(=O)OCC(=O)N2c3ccccc3NC(=O)C2(C)C)cn1	-0.7	1.6	3.0	0.6	-0.6	1.0
CC(=O)c1c(C)[nH]c(C(=O)Nc2cccc(C(F)(F)F)c2)c1C	7.4	28.8*	-12.6	20.4	-13.6	9.6
Cc1c(C(=O)NCc2ccc(C(C)C)cc2)sc(=O)n1Cc1cccc(F)c1	7.4	-0.4	3.5	3.1	3.8	-0.3
O=C(Nc1cccc(-c2cnc3ccccc3n2)c1)c1ccccc1	1.4	-2.1	-4.3	0.9	4.4	-5.5
COc1ccc(S(=O)(=O)N2CCOCC2)cc1NC(=O)CN1C(=O)NC(C)(C2CC2)C1=O (stereo unspecified)	-0.4	17.3	-1.6	2.1	6.9	2.4
CCOc1cc(/C=C2\N=C(SC(C)C(N)=O)N(c3ccc(OC(F)F)cc3)C2=O)ccc1O (stereo unspecified)	19.4	21.2	-14.9	9.1	-5.1	1.3
COc1cccc2c1C(=O)c1c(O)c3c(c(O)c1C2=O)C[C@@](O)(C(=O)CO)C[C@@H]3O[C@H]1C[C@H](N)[C@@H](O)[C@H](C)O1	5.0	9.9	-3.0	7.6	-1.1	8.4
CC1(C(=O)NS(=O)(=O)Cc2ccccc2C(F)(F)F)CCN1C(=O)Cc1ccsc1 (stereo unspecified)	0.3	3.7	0.8	0.6	3.7	-12.9
COc1ccc(CC(N)c2csc(Nc3cccc(OC)n3)n2)cc1 (stereo unspecified)	5.8	2.1	2.3	18.2	4.0	0.4
Nc1nc(Nc2ccccc2)sc1C(=O)c1ccccc1	33.2*	-0.9	8.5	12.8	11.9*	-19.0
O=c1nc(SCc2ccccc2Cl)nc(-c2ccc(Cl)cc2)[nH]1	1.5	-6.4	0.8	0.2	-3.0	-4.3
O=C(C1CCN(Cc2ccc(Cl)cc2)CC1)N1CCN(C(c2ccccc2)c2ccccc2)CC1	-8.2	43.7*	-19.1	-0.3	-18.1	73.9*
O=C(Nc1nc(-c2ccc3ccccc3c2)cs1)c1ccc(N2C(=O)CCC2=O)cc1	2.2	1.4	2.0	0.7	0.9	1.5
Cc1ccc(NC(=O)CCC(=O)Nc2nnc(C3CCCCC3)s2)cc1	-6.0	4.6	4.0	0.3	19.8*	0.0
COc1ccc(NC(=O)Nc2ccc3c(c2)N(C)C(=O)CS3)cc1Cl	8.6	31.1*	-23.5	21.6	-14.6	17.4
